The subject of this assay is HeLa. Put plainly: Cytotoxicity against human HeLa cells after 72 hrs by MTT assay. In kind it is functional, cell-based. The gist of the method: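 HeLa cells grown in DMEM with 10% FBS, 2 μg/mL gentamycin and 2 μg/mL antibiotic-antimycotic at 37 °C under 5% CO2. Seeded at 1 × 10^4 cells/mL and preincubated 24 h. Sample added, then incubated 72 h. MTT (1 mg/mL saline) added for 3 h. Supernatant discarded, formazan dissolved in DMSO, absorbance read for IC50. Adriamycin was the positive control.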
In general terms: Tetrazolium dyes change colour on reduction, which living cells bring about.

The term IC50 denotes the concentration that gives 50% inhibition. The low end stands for inhibition by little substance, the high end for a need for much substance.

Consider `C#C[C@H](O)/C=C/CCCCCCCCC/C=C\CCCCCCCCCCC/C=C/[C@@H](O)C#C`, for which the IC50 is 260 nM.

For `C#C[C@H](O)/C=C/CCCCCCCCC/C=C\CCCCCCCCC/C=C/[C@@H](O)C#C`, 500 nM corresponded to half-maximal inhibition (IC50).

On to `C#C/C=C\[C@@H](O)CCCCCCCCCCC/C=C\CCCCCCCCC/C=C/[C@@H](O)C#C`, for which 340 nM corresponded to half-maximal inhibition (IC50).

As to `COc1cccc2c1C(=O)c1c(O)c3c(c(O)c1C2=O)C[C@@](O)(C(=O)CO)C[C@@H]3O[C@H]1C[C@H](N)[C@H](O)[C@H](C)O1` [DOXORUBICIN], the IC50 is 1640 nM.

`C#C[C@H](O)/C=C/CCCCCCCCC/C=C\CCCC/C=C\CCCCCCCCC/C=C/[C@@H](O)C#C` registered an IC50 of 80 nM.

`C#C[C@H](O)/C=C/CCCCC/C=C\CCCC/C=C\CCCCCCCCC/C=C/[C@@H](O)C#C` displayed an IC50 of 260 nM. Compared with the last compound, the IC50 is about 3.2-fold higher.

`C#C[C@H](O)/C=C/CCCCCCC/C=C\CCCC/C=C\CCCCCCCCC/C=C/[C@@H](O)C#C` had an IC50 of 100 nM.

These data come from ChEMBL document CHEMBL1800043, “(-)-Duryne and its homologues, cytotoxic acetylenes from a marine Sponge Petrosia sp” (J Nat Prod, 2011).
